Reference: ChEMBL document CHEMBL1938316, “Synthesis and anti-HCV activity evaluation of anilinoquinoline derivatives” (Bioorg Med Chem Lett, 2012)
pEC50: −log10 of the molar value. The source made the active and inactive calls. The rule behind the calls is not given here.

Tests used:
Hepatitis C virus [1] = assay: Antiviral activity against HCV infected in human Ava5 cells assessed as reduction in HCV RNA level after 3 days by qRT-PCR analysis; assay type: functional, organism-based, Hepacivirus hominis; settings: for pEC50: Ava5, 72 h
How it was run: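 Ava5 cells (Huh7 harbouring HCV subgenomic replicon) exposed to compounds at 0.5–150 µM for 3 days. Total cellular RNA quantified by RT-qPCR with HCV-specific primers, normalised to GAPDH mRNA. EC50 is the concentration lowering HCV RNA by 50% versus 0.1% DMSO mock, from non-linear regression. Means of triplicate experiments.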

[2] = Selectivity index, ratio of CC50 for human Ava5 cells to IC50 for HCV replication; assay type: functional
How it was run: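 CC50 from MTS viability in Ava5 cells, run in parallel with replicon treatment (0.5–150 µM, 3 days, versus 0.1% DMSO mock). EC50 is 50% reduction in HCV RNA by RT-qPCR. Index calculated as CC50/EC50.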

Hepatitis C virus [3] = assay: Antiviral activity against HCV infected in human Ava5 cells assessed as inhibition of NS5B protein expression after 4 days by Western blot analysis; assay type: functional, organism-based; settings: Hepacivirus hominis
How it was run: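 Ava5 cells (Huh7 carrying HCV subgenomic replicon) incubated 4 days with compound at 2.5–15 µM; 0.1% DMSO as mock. Cell lysates analysed by western blot with anti-NS5B antibody, GAPDH as loading control.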

[4] = tested on: Internal ribosome entry site (IRES); assay: Inhibition of HCV IRES-mediated translation by secretory alkaline phosphatase reporter gene assay; assay type: nucleic-acid assay; settings: Hepacivirus hominis
Huh-7 = assay: Inhibition of HCV NS3/4A protease expressed in human Huh7 cells coexpressing EGFP at 15 uM after 3 days by secretory alkaline phosphatase reporter gene assay; assay type: cell-based; settings: Hepacivirus hominis
How it was run: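 Huh-7 cells transfected 6 h with 0.5 µg pEG(Δ4AB)SEAP-NS3/4A reporter plasmid, then treated with compound at 5, 10, 12.5 and 15 µM. Controls: 10 nM BILN 2061 (positive) and 0.1% DMSO (mock). SEAP activity in culture medium read after 3 days, expressed as % reduction versus mock. Triplicates, mean ± SD.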

Hepacivirus hominis = assay: Inhibition of HCV NS5B polymerase activity by luciferase reporter gene assay
Hepatitis C virus [5] = assay: Antiviral activity against HCV infected in human Ava5 cells assessed as reduction in HCV RNA level at 15 uM after 3 days by qRT-PCR analysis relative to control; assay type: functional, Hepacivirus hominis; parameters: scale not given: the % may be the effect or the level left
How it was run: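 HCV replicon Ava5 cells treated 3 days at 2.5–15 µM. HCV RNA measured by RT-qPCR, normalised to GAPDH mRNA, relative to 0.1% DMSO mock. Triplicate experiments, mean ± SD.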

| Structure (SMILES) | pEC50 (Hepatitis C virus [1]) | Ratio CC50/EC50 [2] | other results |
| --- | --- | --- | --- |
| COc1cc(Nc2ccc3ccccc3n2)cc(OC)c1 | 4.48 | 1 | – |
| Brc1ccccc1Nc1ccc2ccccc2n1 | 4.22 | 1 | – |
| O=[N+]([O-])c1cccc(Nc2ccc3ccccc3n2)c1 | 5.15 | 10 | inhibition (Hepatitis C virus [3]): Dose-dependent effect; Activity (Hepatitis C virus [1]; Hepacivirus hominis): Dose-dependent effect; inhibition [4]: inactive; inhibition (Huh-7): 40%; inhibition (Hepacivirus hominis): inactive; Activity (Hepatitis C virus [5]): 80% |
| c1ccc(Nc2ccc3ccccc3n2)cc1 | 4.64 | 1.96 | – |
| COc1cc(Nc2ccc3ccccc3n2)cc(OC)c1OC | 4.60 | 3 | – |
| Cc1ccc(Nc2ccc3ccccc3n2)c(C)c1 | 4.46 | 1 | – |
| O=[N+]([O-])c1cc(Nc2ccc3ccccc3n2)ccc1O | 4.66 | 3.8 | – |
| Cc1ccc(Nc2ccc3ccccc3n2)cc1 | 4.37 | 1 | – |
| Cc1cccc(C)c1Nc1ccc2ccccc2n1 | 4.40 | 1 | – |
| O=[N+]([O-])c1ccc(Nc2ccc3ccccc3n2)cc1 | 4.70 | 2.4 | – |
| Clc1cc(Br)ccc1Nc1ccc2ccccc2n1 | 4.35 | 1 | – |
| COc1ccc(Nc2ccc3ccccc3n2)cc1 | 4.37 | 1 | – |
| Cc1cc(C)cc(Nc2ccc3ccccc3n2)c1 | 4.51 | 1 | – |
| N#Cc1ccc(Nc2ccc3ccccc3n2)cc1 | 4.84 | 3.5 | – |
| Clc1ccc(Nc2ccc3ccccc3n2)cc1 | 4.28 | 1.1 | – |
| Cc1cc(Cl)ccc1Nc1ccc2ccccc2n1 | 4.90 | 3.4 | – |
| c1ccc(COc2cccc(Nc3ccc4ccccc4n3)c2)cc1 | 4.82 | 3.1 | – |
| CCOC(=O)c1ccc(Nc2ccc3ccccc3n2)cc1 | 4.30 | 2.9 | – |
